Screening results from PubChem.
EP2 antag – human EP2 receptor antagonists, primary screen, TR-FRET cAMP, C6 glioma cells; Prostaglandin E2 receptor EP2 subtype (Homo sapiens), P43116; C6 glioma cells expressing human EP2; cells stimulated with saturating PGE2; inhibition, % at 25 µM; 260,000 tested, 0.52% active;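 active means percent inhibition above 40 after rounding to a whole number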;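 further: rat C6 glioma host cells with rolipram phosphodiesterase inhibitor present; the protocol text gives 20 µM as final concentration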
Target sequence (P43116 whole entry, looked up): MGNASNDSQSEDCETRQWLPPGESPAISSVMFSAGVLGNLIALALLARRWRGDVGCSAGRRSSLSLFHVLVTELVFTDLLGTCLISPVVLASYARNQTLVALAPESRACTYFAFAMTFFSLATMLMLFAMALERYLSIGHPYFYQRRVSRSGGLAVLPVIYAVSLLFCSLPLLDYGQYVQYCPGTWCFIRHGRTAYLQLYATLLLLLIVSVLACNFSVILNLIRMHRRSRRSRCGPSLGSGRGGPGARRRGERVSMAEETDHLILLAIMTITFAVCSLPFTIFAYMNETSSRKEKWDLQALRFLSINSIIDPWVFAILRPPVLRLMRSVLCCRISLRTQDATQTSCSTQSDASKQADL
NPY-Y2 antag – NPY-Y2 receptor antagonists, primary screen, cell-based; Neuropeptide Y receptor type 2 (Homo sapiens), P49146; NPY-Y2 expressing cells, antagonist mode; inhibition, % at 2.7 µM; 140,000 tested, 0.99% active; AID 793, 2007; in the data active means inhibition above about 17%;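 further: 0% = vehicle with agonist challenge and 100% = reference antagonist with challenge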
NPY2 pot ag – NPY-Y2 potentiators or agonists, primary screen, cell-based | cells expressing NPY-Y2, potentiator/agonist read-out | activation, % at 3.6 µM | 220,000 tested, 0.45% active | AID 1359, 2008; in the data active means activation above about 27%;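 further: cells stimulated with NPY near EC25 plus isoproterenol at EC100; 0% = vehicle plus submaximal agonist and 100% = vehicle plus saturating agonist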
EP2 mod – EP2 receptor modulators, cAMP readout, primary screen, cell-based, HTRF cAMP, PGE2 stimulation; induction, % at 25 µM; Prostaglandin E2 receptor EP2 subtype (Homo sapiens), P43116; EP2-expressing cells, cAMP HTRF FRET, PGE2 co-stimulation; 260,000 tested, 0.83% active;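 active means compounds whose cAMP rise, as percent of the full-agonist control response, exceeds 60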;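 further: rat C6 glioma line stably carrying human EP2 under a CMV promoter; the protocol text gives 20 µM as final concentration; 100% = response of wells given 1 µM PGE2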
NPY1 pot ag – NPY-Y1 receptor potentiators or agonists, primary screen, cell-based; Neuropeptide Y receptor type 1 (Homo sapiens), P25929; NPY-Y1 expressing cells, potentiator/agonist activation; activation, % at 3.6 µM; 220,000 tested, 0.37% active; in the data active means activation above about 33%, passing the limit was not always enough;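 further: cells stimulated with NPY at EC10 then isoproterenol at EC100; 0% = low agonist plus stimulus and 100% = saturating agonist plus stimulus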
NPY-Y1 antag – NPY-Y1 receptor antagonists, primary screen, cell-based; Neuropeptide Y receptor type 1 (Homo sapiens), P25929; HEK293-CNG Y1 cells, membrane potential fluorescence; NPY at EC95, then isoproterenol; inhibition, % at 3.6 µM; 200,000 tested, 1% active; AID 1040, 2008;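 active means inhibition above the campaign mean inhibition of all tested compounds plus 3 SD, cut at about 20% in these data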;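 further: 0% = DMSO wells given NPY plus isoproterenol and 100% = isoproterenol alone without NPY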
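Material: HEK293 cells with Y1 receptor plus CNG channel; times: compound incubation 1 h at room temperature, readout 45 min post-stimulation; signal: fluorescence, membrane potential probe; read-out basis: fluorescence ratio normalized to % inhibition between controls; benchmarks: full-block control isoproterenol-only wells, zero-block control NPY plus isoproterenol wells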
Numbers without * were called inactive; nt = no result given. In the library only some 2.8% were active in any assay of this set; here they are far more common.

SMILES	EP2 antag	NPY-Y2 antag	NPY2 pot ag	EP2 mod	NPY1 pot ag	NPY-Y1 antag
Cn1ncc(S(=O)(=O)Cc2ccccc2)c(Cl)c1=O	88.8*	nt	-12.3	-33.0	2.8	nt
CN1CCc2ccccc2[C@H]1Cc1ccccc1NC(=O)c1sc2ccccc2c1Cl	41.6*	nt	nt	45.0	nt	nt
Cc1cc(=O)cc(C)n1-c1ccccc1N1CCOCC1	7.6	0.3	-2.0	14.1	21.1	-0.1
CCN(CC)CCC(=O)NC(C)(C)Cc1ccc(O)cc1	19.5	1.6	-4.3	9.7	36.9*	0.8
O=C(Nc1nc2c(Cl)ccc(Cl)c2s1)c1ccco1	70.0*	-1.6	-18.0	-16.7	-8.0	-1.2
Cc1ccccc1C(=O)N1CCN(c2ccc(NC(=O)c3ccc4c(c3)OCO4)cc2)CC1	17.8	nt	55.6*	-6.5	45.4*	-6.9
COc1cccc(C(=O)Nc2ccccc2)c1	5.2	3.1	0.6	14.7	1.9	-1.1
Cc1cccc2nc(C(C)C)c(NC3CCCC3)n12	6.7	nt	nt	-4.6	nt	nt
O=C(N/N=C/c1ccccn1)c1cc(-c2ccc3ccccc3c2)n[nH]1	51.0*	0.7	-0.4	-8.7	-29.0	-0.3
CCn1c(=N)n(CC(O)c2ccccc2)c2ccccc21 (centres undefined)	22.0	3.2	2.7	-15.2	-25.2	-0.5
CCCn1c(SCC(=O)N2c3ccccc3CC2C)nnc1-c1ccncc1 (centres undefined)	1.2	nt	nt	3.6	nt	nt
CCCOc1ccc(Cc2c(Cl)nc(SC)nc2N(C)C)cc1	3.0	25.7*	-14.1	10.1	-54.3	21.9*
O=C(NC(=S)NCCN1CCOCC1)c1ccc(Cl)cc1Cl	12.6	5.2	6.1	-6.5	-8.0	7.7
CCOC(=O)Nc1nc(-c2ccccc2)c(C(=O)c2ccc(Cl)cc2)s1	10.0	20.1*	-48.0	58.6	-36.6	40.0*
CCOc1ncnc2c1oc1nc(CC(C)C)c3c(c12)CC(C)(C)OC3	9.3	0.0	12.1	50.8	-4.5	0.3
Cc1ccc2nc(SC(C)C(=O)N3CC(C)OC(C)C3)[nH]c2c1 (centres undefined)	3.8	nt	-11.2	4.0	12.0	20.9*
COc1ccc2c(c1)Cc1cc(N=[N+]([O-])c3ccc4c(c3)Cc3cc(OC)ccc3-4)ccc1-2	113.6*	nt	nt	-79.8	nt	nt
O=C(c1cc2c(s1)-c1ccccc1OC2)N1CCN(c2ccccc2)CC1	27.7	10.6	-16.3	-52.5	-26.2	10.8
COc1ccc(Br)cc1/C(C)=N/NC1=NCCN1	15.1	8.6	9.6	-13.2	5.8	-0.6
Cc1ccc2c(c1)N(CC(=O)NCCO)C(=O)C(C(C)C)O2 (centres undefined)	5.6	nt	nt	11.0	nt	nt
CC(=O)Nc1ccc(S(=O)(=O)N(Cc2ccccc2)c2ccccc2F)cc1	7.3	nt	-16.1	64.2*	4.4	1.7
CC(C)(C)N(NC(=O)c1ccccc1)C(=O)c1cccc(C(=O)N(NC(=O)c2ccccc2)C(C)(C)C)c1	12.9	20.5*	-16.3	20.6	-24.0	40.9*
COc1c(C)cnc(CN2CCC3(CC2)NC(=O)c2ccccc2O3)c1C	8.2	nt	nt	-5.1	nt	nt
COc1cc(Cl)cc2c1Sc1ccccc1/C2=C/CCN(C)C	21.8	8.7	-22.9	15.3	-17.2	15.5
Cc1cccc(Nc2nc(-c3ccncc3)cs2)c1	2.8	nt	35.0*	11.1	47.0*	-20.7
SMILES	EP2 antag	NPY-Y2 antag	NPY2 pot ag	EP2 mod	NPY1 pot ag	NPY-Y1 antag
Cc1cc(C)c2c(N)c(C(=O)N/N=C/c3cccnc3)sc2n1	6.8	nt	-27.5	-47.4	12.6	nt
Cc1nc2ccccc2nc1N1CCC(C)CC1	12.4	1.8	2.0	29.7	0.0	3.2
COC(=O)CSc1nc(-c2ccccc2)cc(-c2ccco2)c1C#N	13.8	20.8*	-21.7	32.2	7.8	23.1*
COc1cccc(NC(=O)Nc2ccc3c(c2)N(C)C(=O)CS3)c1	42.3*	2.2	16.4	-36.4	5.7	8.1
Cc1ccnn1CCC(=O)N[C@H](Cn1nnc2ccccc21)C(C)C	6.6	nt	nt	-18.0	nt	nt
Cc1cc(/C=C2\SC(=S)N(Cc3ccco3)C2=O)c(C)n1-c1cccnc1	nt	-0.9	-5.5	-0.5	-23.2	1.4
O=c1[nH]c2cc3c(cc2cc1C(c1nnnn1C1CCCC1)N1CCCCCC1)OCCO3 (centres undefined)	22.1	nt	nt	80.8*	nt	nt
COC(=O)c1ccc(C(=O)OC)c(NC(=O)C2COc3ccccc3O2)c1 (centres undefined)	16.9	nt	nt	54.9	nt	nt
CCCCCC(=O)Nc1cc(N(C)C)nc2ccccc12	39.8*	6.4	-12.2	nt	-9.8	15.8
Cc1ccc(/C=C/C(=O)c2ccc(Br)cc2)o1	94.6*	nt	nt	-107.5	nt	nt
COc1cccc(-c2cc(C(F)(F)F)nc(N3CCOCC3)n2)c1	6.4	5.6	-29.4	35.0	-41.5	18.1
Cn1c(=O)[nH]c(=O)c2c1ncn2CC(=O)N1C2CCC1CC(c1ccc(F)cc1)C2 (centres undefined)	2.7	nt	nt	-16.0	nt	nt
COC(=O)CNC(c1ccccc1)c1cc(Br)ccc1NC(C)=O (centres undefined)	3.7	nt	-7.6	-3.9	-15.2	20.1*
CC(Sc1nnc2ccccn12)C(=O)NCc1ccc2c(c1)OCO2 (centres undefined)	2.3	nt	-1.1	16.6	2.4	-3.7
O=C(c1cc(Cl)ccc1NS(=O)(=O)c1cccc2nsnc12)N1CCCCC1	12.3	nt	nt	-28.6	nt	nt
O=c1[nH]c(=O)c2cc(S(=O)(=O)N3CCN(c4ccccn4)CC3)ccc2[nH]1	4.9	nt	nt	-46.3	nt	nt
O=C(Cc1cccs1)N(Cc1cccs1)C1(C(=O)NC2CCCC2)CCCCC1	8.7	50.2*	-10.7	34.4	-15.9	50.8*
COC(=O)CSc1nnc(-c2cc(OC)cc(OC)c2)o1	21.6	nt	nt	-1.3	nt	nt
O=C1c2ccccc2C(=O)N1CCCCN(C(=O)c1ccc([N+](=O)[O-])cc1)c1ccc(Cl)cc1	12.3	11.9	95.4*	27.7	67.0*	17.4
COc1ccc(N2CCN(c3oc(COc4ccccc4Cl)nc3C#N)CC2)cc1	3.1	24.6*	-24.7	-6.7	-22.0	41.7*
CCOC(=O)C1=C(N)N2C(=O)C(C)SC2=C(C(=O)OCC)C1c1ccc(O)cc1 (centres undefined)	8.4	nt	1.4	10.9	19.6	nt
CCOC(=O)Nc1nnc(-c2ccc(OC)cc2)s1	-5.1	2.5	8.0	-6.3	-11.3	7.2
